According to PubChem BioAssay AID588810 (Broad Institute, 2011):
Values joined by “and” are separate entries in the source; they are usually repeats but may differ in a detail not shown here. Equal values may be shown once. Results filed as inconclusive are left out. Active and inactive are the calls of the source.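 The calls were made as follows: active = rising curve reaching 40% of the stimulating control's effect at or below the top valid tested dose; inconclusive = flat curve between 30 and 70% of control, or poor fit; inactive = falling curves and all the rest.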

Target: Scavenger receptor class B member 1 (Mus musculus) (UniProt Q61009)
Assay: enhancers of HDL binding to SR-BI, dose response, orthogonal assay for SR-BI HDL uptake inhibitor project, ldlA[mSR-BI] cells, Alexa488-HDL, powder samples, set 2 (AID 588810)
Conditions: ldlA[mSR-BI] CHO cells, Alexa488-HDL binding fluorescence, 3 h
How it was run: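 Test system: mouse SR-BI-expressing ldlA CHO cells / Medium: F12, 0.5% BSA, 25 mM HEPES pH 7.4 / Reagent: 10 µg/mL Alexa488-labeled HDL / Doses: dose series of compound / Times: 3 h exposure at 37 °C / Signal: bottom-read fluorescence after two PBS washes / Benchmarks: positive control BLT-1 1 µM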

Sequence of Scavenger receptor class B member 1 (Mus musculus) (Q61009 whole entry, looked up): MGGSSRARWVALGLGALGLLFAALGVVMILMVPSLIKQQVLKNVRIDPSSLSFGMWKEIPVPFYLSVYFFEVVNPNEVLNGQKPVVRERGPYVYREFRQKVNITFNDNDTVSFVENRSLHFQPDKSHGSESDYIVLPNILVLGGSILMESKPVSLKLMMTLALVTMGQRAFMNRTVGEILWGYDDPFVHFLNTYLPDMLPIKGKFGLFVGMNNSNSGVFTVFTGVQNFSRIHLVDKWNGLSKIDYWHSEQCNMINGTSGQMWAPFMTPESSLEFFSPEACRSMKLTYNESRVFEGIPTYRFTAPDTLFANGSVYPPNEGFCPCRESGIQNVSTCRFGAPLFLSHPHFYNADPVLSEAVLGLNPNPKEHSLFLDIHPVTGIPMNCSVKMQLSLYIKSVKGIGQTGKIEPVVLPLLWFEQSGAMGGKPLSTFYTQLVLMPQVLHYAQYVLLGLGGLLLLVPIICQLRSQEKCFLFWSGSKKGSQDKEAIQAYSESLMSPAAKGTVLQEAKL

| Structure (SMILES) | AC40 |
| --- | --- |
| CCC(=O)N1CCc2cc(-c3csc(NC(=O)c4cc(OC)c(OC)c(OC)c4)n3)ccc21 | 22.2 nM |
| CCC(=O)N1CCc2cc(-c3csc(NC(=O)c4cccc(OC(F)(F)F)c4)n3)ccc21 | 943 nM |
| CC(=O)N1CCc2cc(-c3nc(NC(=O)c4cccc(OC(F)(F)F)c4)sc3C)ccc21 | 488 nM |
| CCC(=O)N1CC(C)(C)c2cc(-c3csc(NC(=O)c4ccco4)n3)ccc21 | 57.1 nM |
| CCC(=O)N1CCc2cc(-c3csc(NC(=O)c4cc(OC)cc(OC)c4)n3)ccc21 | 382 nM |
| COC(=O)N1CCc2cc(-c3csc(NC(=O)c4cc(OC)cc(OC)c4)n3)ccc21 | 324 nM |
| CCC(=O)Nc1ccc(-c2csc(NC(=O)c3cccc(OC)c3)n2)cc1 | 347 nM |
| COc1ccc(-c2nnn(CC(=O)N(CC(=O)N(C)C3CCCC3)C3CCCCC3)n2)cc1OC | 4950 nM |
| CCNC(=O)N1CCc2cc(-c3csc(NC(=O)c4cc(OC)cc(OC)c4)n3)ccc21 | 12.7 nM |
| CCC(=O)N1CCc2cc(-c3csc(NCc4cc(OC)cc(OC)c4)n3)ccc21 | 912 nM |
| O=C(Nc1nc(-c2ccc3c(c2)CCN3)cs1)c1ccco1 | 295 nM |
| COCC(=O)N1CCc2cc(-c3csc(NC(=O)c4cc(OC)cc(OC)c4)n3)ccc21 | 21.8 nM |
| COc1ccc(-c2nnn(CC(=O)N(C3CCCCC3)C(C)C(=O)NC3CCCC3)n2)cc1OC (stereo not drawn) | 437 nM |
| CCC(=O)N1CCc2cc(-c3csc(NC(=O)c4cc5ccccc5o4)n3)ccc21 | 1580 nM |
| COc1cc(OC)cc(C(=O)Nc2nc(-c3ccc4c(c3)CCN4C(=O)OC(C)(C)C)cs2)c1 | 24.5 nM |
| COc1ccc(-c2nnn(CC(=O)N(CC(=O)NC3CCCC3)C3CCCCC3)n2)cc1OC | 231 nM |
| Cc1ccc2oc(-c3cccc(NC(=O)c4cc(-n5cnnc5)ccc4Cl)c3)nc2c1 | > 80000 nM (inactive) |

| Structure (SMILES) | AC40 |
| --- | --- |
| COc1ccc(-c2nnn(CC(=O)N(CC(=O)N3CCCCC3)C3CCCCC3)n2)cc1OC | 11800 nM |
| COc1c(NC(=O)C(=O)c2ccc(OCCN3CCOCC3)c3ccccc23)cc(C(C)(C)C)cc1NS(C)(=O)=O | 1640 nM |
| O=C(CN(C(=O)Cn1nnc(-c2ccc3c(c2)OCO3)n1)C1CCCCC1)NC1CCCC1 | 337 nM |
| CCC(=O)N1CCc2cc(-c3csc(NC(=O)c4ccc(F)c(OC)c4)n3)ccc21 | 358 nM |
| CCC(=O)N1CCc2cc(-c3csc(NC(=O)c4cccc(OC)c4)n3)ccc21 | 454 nM |
| CC(C(=O)NC1CCCC1)N(C(=O)Cn1nnc(-c2ccc3c(c2)OCO3)n1)C1CCCCC1 (stereo not drawn) | 214 nM |
| CCC(=O)N1CC(C)(C)c2cc(-c3csc(NC(=O)c4cc(OC)cc(OC)c4)n3)ccc21 | 6.07 nM |
| CCC(=O)N1CCc2cc(-c3csc(NC(=O)c4ccco4)n3)ccc21 | 312 nM and 2270 nM |
| COc1cc(OC)cc(C(=O)Nc2nc(-c3ccc4c(c3)CCN4C(=O)CN(C)C)cs2)c1 | 232 nM |
| COc1cc(OC)cc(C(=O)Nc2nc(-c3ccc4c(c3)CCN4C(C)=O)cs2)c1 | 371 nM |
| C[C@H](C(=O)NC1CCCC1)N(C(=O)Cn1nnc(-c2ccc3c(c2)OCO3)n1)C1CCCCC1 | 169 nM |
| COc1ccc(-c2cc(CC(=O)N(C3CCCCC3)C(C)C(=O)NC3CCCC3)no2)cc1OC (stereo not drawn) | 145 nM |
| CCC(=O)n1ccc2cc(-c3csc(NC(=O)c4cc(OC)cc(OC)c4)n3)ccc21 | 672 nM |
| COc1ccc(-c2nc(CC(=O)N(C3CCCCC3)C(C)C(=O)NC3CCCC3)co2)cc1OC (stereo not drawn) | 1360 nM |
| C[C@@H]1CN([C@H](C)CO)C(=O)c2cc(NC(=O)Cc3cn(C)c4ccccc34)ccc2O[C@H]1CN(C)S(=O)(=O)c1ccc(Cl)cc1 | 73.3 nM |
| C[C@@H](C(=O)NC1CCCC1)N(C(=O)Cn1nnc(-c2ccc3c(c2)OCO3)n1)C1CCCCC1 | 4690 nM |
